Experimental data: ChEMBL document CHEMBL3621160, “Pseudosaccharin amines as potent and selective KV1.5 blockers” (Bioorg Med Chem Lett, 2015)

Assays:
Rattus norvegicus [1] = species on record: Rattus norvegicus; assay: Inhibition of rat L-type calcium channel dihydropyridine binding site at 10 uM relative to control
In short: (§1)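 Single-concentration screen at 10 µM across a panel of over 37 receptors and enzymes linked to cardiovascular effects or toxicity. Read-out is percent activity.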

[2] = molecular target: Histamine H1 receptor (Homo sapiens) (UniProt P35367); assay: Inhibition of human histamine H1 receptor at 10 uM relative to control
In short: (§2)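 Screening panel of over 37 receptors and enzymes relevant to cardiovascular effects or toxicity. Each target was tested at a single concentration of 10 µM, with % activity reported.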

[3] = molecular target: Protein kinase C (PKC) (Rattus norvegicus) (UniProt P05696+P68403+P09216+P63319+P09215+Q64617+Q9WTQ0+P09217); assay: Inhibition of rat PKC at 10 uM relative to control; in short: as §2
Rattus norvegicus [4] = species on record: Rattus norvegicus; assay: Inhibition of rat sodium channel site 2 at 10 uM relative to control; in short: as §1
[5] = molecular target: L-type calcium channel, benzothiazepine binding site (Rattus norvegicus, UniProt P22002+P27732+Q02485); assay: Inhibition of rat L-type calcium channel benzothiazepine binding site at 10 uM relative to control; in short: as §2
Rattus norvegicus [6] = species on record: Rattus norvegicus; assay: Inhibition of rat N-methyl D-aspartate receptor phencyclidine binding site at 10 uM relative to control; in short: as §1
Rattus norvegicus [7] = species on record: Rattus norvegicus; assay: Inhibition of rat choline transporter at 10 uM relative to control; in short: as §1
[8] = molecular target: Adrenergic receptor alpha-2 (Rattus norvegicus) (UniProt P22086+P19328+P22909); assay: Inhibition of rat alpha-2 adrenergic receptor at 10 uM relative to control; in short: as §2
[9] = molecular target: Histamine H2 receptor (Homo sapiens) (UniProt P25021); assay: Inhibition of human histamine H2 receptor at 10 uM relative to control; in short: as §2
[10] = molecular target: 5-hydroxytryptamine receptor 1B (Rattus norvegicus) (UniProt P28564); assay: Inhibition of rat 5HT-1B receptor at 10 uM relative to control; in short: as §2
[11] = molecular target: Progesterone receptor (Homo sapiens) (UniProt P06401); assay: Inhibition of human progesterone B receptor at 10 uM relative to control; in short: as §2
[12] = molecular target: Androgen receptor (Rattus norvegicus) (UniProt P15207); assay: Inhibition of rat testosterone receptor at 10 uM relative to control; in short: as §2
Homo sapiens [13] = species on record: Homo sapiens; assay: Inhibition of human nicotinic acetylcholine receptor at 10 uM relative to control; in short: as §1
[14] = molecular target: Sodium-dependent dopamine transporter (Homo sapiens) (UniProt Q01959); assay: Inhibition of human DAT at 10 uM relative to control; in short: as §2
MAO-B = MAO-B (Homo sapiens, UniProt P27338); assay: Inhibition of human MAOB at 10 uM relative to control; in short: as §2
[15] = molecular target: Sodium-dependent noradrenaline transporter (Homo sapiens) (UniProt P23975); assay: Inhibition of human NET at 10 uM relative to control; in short: as §2
[16] = molecular target: Adrenergic receptor alpha-1 (Rattus norvegicus) (UniProt P15823+P23944+P43140); assay: Inhibition of rat alpha-1 adrenergic receptor at 10 uM relative to control; in short: as §2
[17] = molecular target: Phosphodiesterase 3 (Homo sapiens) (UniProt Q14432+Q13370); assay: Inhibition of human PDE3 at 10 uM relative to control; format: protein assay
[18] = molecular target: Potassium voltage-gated channel subfamily A member 5 (Homo sapiens, UniProt P22460); assay: Inhibition of human KV1.5 expressed in mouse L929 cells assessed as decrease in ultrarapid potassium current amplitude; format: cell-based
In short: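 Potassium current block was measured in mouse fibroblast L929 cells expressing human KV1.5. IC50 values are means of 2-4 experiments.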

[19] = Metabolic stability in rat liver microsomes assessed as compound remaining at 3 uM after 10 mins; format: ADME; conditions: read-out: Stability
In short: (§3)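 Parent compound at 3 µM was incubated 10 min in human, rat or mouse liver microsomes with appropriate co-factors. Read-out is percent of parent remaining.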

[20] = Metabolic stability in mouse liver microsomes assessed as compound remaining at 3 uM after 10 mins; format: ADME; conditions: read-out: Stability; in short: as §3
Homo sapiens [21] = species on record: Homo sapiens; assay: Inhibition of sodium channel (unknown origin) at 10 uM relative to control
In short: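 Calcium (ICa) and sodium (INa) currents were measured as percent inhibition at a single concentration of 10 µM. Values are means of 2-4 experiments.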

[22] = Cmax in rat at 2 mg/kg administered as intra-arterial infusion for 10 mins and 5 mg/kg, po; format: ADME, organism-based; design: route oral; conditions: in vivo
In short: (§4)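 Rats (3 per compound) received intra-arterial infusion over 10 min or oral gavage. Vehicle for both routes was 40% PEG 400, 40% water and 20% ethanol. Values are means of 3 animals.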

[23] = AUC in rat at 5 mg/kg, po; format: ADME, organism-based; conditions: in vivo; in short: as §4
[24] = Half life in rat at 2 mg/kg administered as intra-arterial infusion for 10 mins and 5 mg/kg, po; format: ADME, organism-based; conditions: in vivo; in short: as §4
[25] = Clearance in rat at 2 mg/kg administered as intra-arterial infusion for 10 mins and 5 mg/kg, po; format: ADME, organism-based; conditions: in vivo, iv; in short: as §4
[26] = Volume of distribution at steady state in rat at 2 mg/kg administered as intra-arterial infusion for 10 mins and 5 mg/kg, po; format: ADME, organism-based; conditions: in vivo, read-out: Vdss
In short: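 Rat PK: 2.0 mg/kg by intra-arterial infusion over 10 min and 5.0 mg/kg by oral gavage, vehicle 40% PEG 400, 40% water, 20% ethanol for both routes; Vss from 3 animals, reported as mean.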

[27] = Oral bioavailability in rat at 5 mg/kg; format: ADME, organism-based; conditions: in vivo; in short: as §4
Rattus norvegicus [28] = assay: Induction of QT interval prolongation in rat at 3 mg/kg, iv administered as infusion for 5 mins by ECG analysis; format: functional
In short: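 Rats were dosed at 3 mg/Kg. Block of IKur was read as the percent change in the ECG QT interval; mean blood pressure and plasma concentration were recorded alongside. Values are means of 2-4 experiments.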

Rattus norvegicus [29] = assay: Toxicity in rat assessed as increase in blood pressure at 3 mg/kg, iv administered as infusion for 5 mins; format: organism-based; conditions: in vivo
In short: (§5)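 Rats were dosed at 3 mg/Kg. QT interval on ECG, mean blood pressure (% change) and plasma concentration were measured. Values are means of 2-4 experiments.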

[30] = Plasma concentration in rat at 3 mg/kg, iv administered as infusion for 5 mins; format: ADME, organism-based; in short: as §5
Oryctolagus cuniculus [31] = species on record: Oryctolagus cuniculus; assay: Toxicity in rabbit assessed as effect on ventricular effective refractory period; format: organism-based, Cardiac ventricle; conditions: in vivo
In short: (§6)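 Rabbits were dosed at 0.3, 1.0 and 3.0 mg/Kg. Effective refractory period was measured in atrium and ventricle, and blood pressure was recorded. The plasma concentration giving 20% atrial ERP prolongation (EC20) was calculated.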

Oryctolagus cuniculus [32] = assay: Toxicity in rabbit assessed as increase in blood pressure at 0.3 to 3 mg/kg; format: organism-based; conditions: in vivo; in short: as §6
[33] = Cmax in rabbit at 0.3 to 3 mg/kg; format: ADME, organism-based, Oryctolagus cuniculus; conditions: in vivo; in short: as §6
[34] = molecular target: Somatostatin receptor type 2 (Homo sapiens) (UniProt P30874); assay: Inhibition of human SS2 receptor at 10 uM relative to control; in short: as §2
[35] = molecular target: Adrenergic receptor beta (Rattus norvegicus) (UniProt P18090+P10608+P26255); assay: Inhibition of rat beta adrenergic receptor at 10 uM relative to control; in short: as §2
[36] = molecular target: D(3) dopamine receptor (Homo sapiens) (UniProt P35462); assay: Inhibition of human dopamine D3 receptor at 10 uM relative to control; in short: as §2
Rattus norvegicus [37] = species on record: Rattus norvegicus; assay: Inhibition of rat opioid receptor at 10 uM relative to control; in short: as §1

Chain of Sodium-dependent dopamine transporter (Homo sapiens) (Q01959 whole entry): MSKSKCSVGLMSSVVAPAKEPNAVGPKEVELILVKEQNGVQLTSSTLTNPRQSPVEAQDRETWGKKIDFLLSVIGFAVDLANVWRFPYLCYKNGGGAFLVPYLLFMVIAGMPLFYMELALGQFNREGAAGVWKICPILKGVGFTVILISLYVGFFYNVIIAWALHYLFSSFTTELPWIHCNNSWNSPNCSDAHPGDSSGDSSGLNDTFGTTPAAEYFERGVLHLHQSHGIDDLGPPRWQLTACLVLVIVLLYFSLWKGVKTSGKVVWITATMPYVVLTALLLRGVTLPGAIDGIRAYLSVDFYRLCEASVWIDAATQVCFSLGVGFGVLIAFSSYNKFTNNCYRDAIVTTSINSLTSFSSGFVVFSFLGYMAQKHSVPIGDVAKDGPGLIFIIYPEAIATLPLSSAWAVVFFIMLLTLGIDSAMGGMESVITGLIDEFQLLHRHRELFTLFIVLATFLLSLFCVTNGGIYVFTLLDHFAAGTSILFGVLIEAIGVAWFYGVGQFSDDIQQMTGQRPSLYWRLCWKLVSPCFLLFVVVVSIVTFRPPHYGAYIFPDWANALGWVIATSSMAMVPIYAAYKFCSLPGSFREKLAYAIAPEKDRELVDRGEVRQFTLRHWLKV
Chain of Somatostatin receptor type 2 (Homo sapiens) (P30874 whole entry): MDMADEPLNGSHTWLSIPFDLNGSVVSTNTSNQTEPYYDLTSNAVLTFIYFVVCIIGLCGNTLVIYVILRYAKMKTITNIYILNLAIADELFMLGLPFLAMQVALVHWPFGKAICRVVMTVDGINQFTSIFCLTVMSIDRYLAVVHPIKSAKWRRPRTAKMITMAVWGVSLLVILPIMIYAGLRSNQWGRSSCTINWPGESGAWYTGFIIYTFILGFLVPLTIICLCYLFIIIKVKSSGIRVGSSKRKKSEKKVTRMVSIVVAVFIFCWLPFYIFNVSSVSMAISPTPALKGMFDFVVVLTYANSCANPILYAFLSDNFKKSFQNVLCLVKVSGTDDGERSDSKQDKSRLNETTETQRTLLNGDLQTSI
Chain of Sodium-dependent noradrenaline transporter (Homo sapiens) (P23975 whole entry): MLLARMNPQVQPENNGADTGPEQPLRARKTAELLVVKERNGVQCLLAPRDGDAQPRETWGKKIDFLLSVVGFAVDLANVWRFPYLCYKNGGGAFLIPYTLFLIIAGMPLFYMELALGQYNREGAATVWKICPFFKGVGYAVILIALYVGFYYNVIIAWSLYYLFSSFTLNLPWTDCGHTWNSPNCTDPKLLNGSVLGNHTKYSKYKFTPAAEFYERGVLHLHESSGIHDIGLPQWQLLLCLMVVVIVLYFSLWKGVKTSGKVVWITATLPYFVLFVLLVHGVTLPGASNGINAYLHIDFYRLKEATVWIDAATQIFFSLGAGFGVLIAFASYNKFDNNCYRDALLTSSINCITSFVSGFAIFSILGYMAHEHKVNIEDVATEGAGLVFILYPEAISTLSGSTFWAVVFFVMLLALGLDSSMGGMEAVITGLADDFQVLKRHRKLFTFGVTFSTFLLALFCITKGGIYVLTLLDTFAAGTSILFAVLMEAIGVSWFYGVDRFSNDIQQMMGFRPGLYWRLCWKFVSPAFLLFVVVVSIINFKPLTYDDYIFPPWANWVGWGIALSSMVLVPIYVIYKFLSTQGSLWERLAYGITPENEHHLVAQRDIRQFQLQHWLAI
Chain of Histamine H1 receptor (Homo sapiens) (P35367 whole entry): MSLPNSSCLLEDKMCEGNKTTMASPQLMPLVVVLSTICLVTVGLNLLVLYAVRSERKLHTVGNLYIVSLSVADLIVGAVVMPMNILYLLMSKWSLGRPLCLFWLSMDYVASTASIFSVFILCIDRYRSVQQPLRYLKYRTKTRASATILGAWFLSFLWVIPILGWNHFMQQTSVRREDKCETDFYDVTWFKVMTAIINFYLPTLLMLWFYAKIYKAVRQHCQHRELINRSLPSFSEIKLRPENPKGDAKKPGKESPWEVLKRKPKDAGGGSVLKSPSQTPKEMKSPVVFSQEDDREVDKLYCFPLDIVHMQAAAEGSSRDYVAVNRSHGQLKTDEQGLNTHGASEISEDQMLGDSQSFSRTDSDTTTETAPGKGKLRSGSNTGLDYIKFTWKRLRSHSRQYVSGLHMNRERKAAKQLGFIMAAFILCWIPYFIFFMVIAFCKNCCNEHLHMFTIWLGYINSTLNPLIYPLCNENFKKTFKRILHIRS
Chain of D(3) dopamine receptor (Homo sapiens) (P35462 whole entry): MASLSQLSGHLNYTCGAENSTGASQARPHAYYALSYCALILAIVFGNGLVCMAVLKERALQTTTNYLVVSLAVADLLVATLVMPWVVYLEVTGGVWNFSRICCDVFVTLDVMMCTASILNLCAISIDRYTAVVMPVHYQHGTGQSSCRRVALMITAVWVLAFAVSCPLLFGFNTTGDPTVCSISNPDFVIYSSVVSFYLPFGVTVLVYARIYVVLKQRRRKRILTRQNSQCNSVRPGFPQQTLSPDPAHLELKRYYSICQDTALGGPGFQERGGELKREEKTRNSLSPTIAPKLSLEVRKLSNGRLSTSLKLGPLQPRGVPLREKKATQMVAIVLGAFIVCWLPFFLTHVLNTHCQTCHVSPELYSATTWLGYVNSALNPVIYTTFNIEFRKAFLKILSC
Chain of Progesterone receptor (Homo sapiens) (P06401 whole entry): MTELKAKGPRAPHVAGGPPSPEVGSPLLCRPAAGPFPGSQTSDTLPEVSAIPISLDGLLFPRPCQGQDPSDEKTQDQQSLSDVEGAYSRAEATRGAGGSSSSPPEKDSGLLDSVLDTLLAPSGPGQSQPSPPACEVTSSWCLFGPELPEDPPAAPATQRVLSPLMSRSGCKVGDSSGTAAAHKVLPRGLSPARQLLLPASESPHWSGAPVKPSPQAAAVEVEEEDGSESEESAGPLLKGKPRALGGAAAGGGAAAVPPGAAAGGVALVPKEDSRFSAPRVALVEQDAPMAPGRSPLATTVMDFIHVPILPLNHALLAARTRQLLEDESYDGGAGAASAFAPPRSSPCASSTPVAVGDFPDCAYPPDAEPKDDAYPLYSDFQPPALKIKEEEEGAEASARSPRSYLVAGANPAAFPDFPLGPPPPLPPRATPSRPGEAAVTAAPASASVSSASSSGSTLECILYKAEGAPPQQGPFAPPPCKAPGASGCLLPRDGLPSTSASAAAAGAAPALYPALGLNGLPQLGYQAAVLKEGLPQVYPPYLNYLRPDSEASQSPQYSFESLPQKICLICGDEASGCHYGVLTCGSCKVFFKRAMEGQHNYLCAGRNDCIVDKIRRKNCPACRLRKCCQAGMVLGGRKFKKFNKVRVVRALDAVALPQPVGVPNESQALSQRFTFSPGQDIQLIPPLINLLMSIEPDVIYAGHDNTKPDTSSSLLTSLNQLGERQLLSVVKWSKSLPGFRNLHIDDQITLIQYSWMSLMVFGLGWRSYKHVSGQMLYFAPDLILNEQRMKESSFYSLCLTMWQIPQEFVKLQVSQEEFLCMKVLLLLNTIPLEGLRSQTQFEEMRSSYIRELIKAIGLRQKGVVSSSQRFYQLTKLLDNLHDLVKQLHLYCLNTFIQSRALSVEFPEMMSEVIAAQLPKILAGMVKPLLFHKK
Chain of MAO-B (P27338 whole entry): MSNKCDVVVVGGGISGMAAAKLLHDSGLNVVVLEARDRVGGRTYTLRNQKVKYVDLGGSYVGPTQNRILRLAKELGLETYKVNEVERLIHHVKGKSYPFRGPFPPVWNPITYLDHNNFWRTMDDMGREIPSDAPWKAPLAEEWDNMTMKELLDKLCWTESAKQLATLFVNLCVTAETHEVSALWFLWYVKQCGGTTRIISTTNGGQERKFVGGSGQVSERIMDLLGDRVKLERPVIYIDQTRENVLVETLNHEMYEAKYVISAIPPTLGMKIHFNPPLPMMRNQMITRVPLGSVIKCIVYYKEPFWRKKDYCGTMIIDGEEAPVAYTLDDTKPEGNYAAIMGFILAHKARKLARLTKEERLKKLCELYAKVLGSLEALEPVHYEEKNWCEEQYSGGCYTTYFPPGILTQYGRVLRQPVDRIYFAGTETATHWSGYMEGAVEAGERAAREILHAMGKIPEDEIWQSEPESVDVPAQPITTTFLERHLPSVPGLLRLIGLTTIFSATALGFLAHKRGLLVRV
Chain of 5-hydroxytryptamine receptor 1B (Rattus norvegicus) (P28564 whole entry): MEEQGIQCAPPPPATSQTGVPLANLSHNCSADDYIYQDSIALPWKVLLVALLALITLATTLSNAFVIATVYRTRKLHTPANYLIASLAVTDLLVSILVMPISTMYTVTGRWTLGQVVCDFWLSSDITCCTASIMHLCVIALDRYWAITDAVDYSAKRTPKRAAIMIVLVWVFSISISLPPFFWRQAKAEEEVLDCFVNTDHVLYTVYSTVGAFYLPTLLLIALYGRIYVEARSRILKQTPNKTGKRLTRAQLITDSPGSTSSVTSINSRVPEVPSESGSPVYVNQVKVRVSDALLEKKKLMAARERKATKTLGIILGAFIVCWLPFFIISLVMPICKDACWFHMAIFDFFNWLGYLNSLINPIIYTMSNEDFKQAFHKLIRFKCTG
Chain of Histamine H2 receptor (Homo sapiens) (P25021 whole entry): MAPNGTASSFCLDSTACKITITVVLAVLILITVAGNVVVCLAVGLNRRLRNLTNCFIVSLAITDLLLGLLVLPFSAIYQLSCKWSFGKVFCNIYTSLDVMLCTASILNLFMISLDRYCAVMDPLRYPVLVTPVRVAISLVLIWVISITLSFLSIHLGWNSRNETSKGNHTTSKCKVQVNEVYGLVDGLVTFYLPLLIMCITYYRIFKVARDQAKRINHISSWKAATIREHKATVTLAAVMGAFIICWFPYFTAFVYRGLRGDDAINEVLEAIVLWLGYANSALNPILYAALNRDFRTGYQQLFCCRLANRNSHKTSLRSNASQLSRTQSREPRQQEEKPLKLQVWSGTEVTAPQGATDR

Row | SMILES | inhibition (Rattus norvegicus [1]) | inhibition [2] | inhibition [3] | inhibition (Rattus norvegicus [4]) | inhibition at 10 µM [5] | inhibition (Rattus norvegicus [6]) | inhibition (Rattus norvegicus [7]) | inhibition [8] | inhibition [9] | inhibition [10] | inhibition [11] | inhibition [12] | inhibition (Homo sapiens [13]) | inhibition [14] | inhibition at 10 µM (MAO-B) | inhibition [15] | inhibition [16] | inhibition [17] | IC50 [18] | remaining at 10 min, 3 µM [19] | other results
1 | COc1cccc2c1C(NC[C@]1(c3ccccc3)CC[C@H](O)CC1)=NS2(=O)=O | 3% | 19% | 9% | 9% | 0% | -6% | 17% | -6% | 19% | 42% | 6% | 2% | 12% | 18% | 3% | 8% | 13% | 53% | 34 nM | 68% | remaining at 10 min, 3 µM [20]: 53%; inhibition (Homo sapiens [21]): 27%; Cmax [22]: 1700 nM; AUC [23]: 2.7 µM·h; half-life [24]: 306 min; clearance [25]: 27 mL/min/kg; Vd [26]: 3.2 L/kg; bioavailability [27]: 34%; Activity (Rattus norvegicus [28]): 66%; Activity (Rattus norvegicus [29]): 13%; concentration at 5 min [30]: 153 µM; Activity (Oryctolagus cuniculus [31]): Non-toxic; Activity (Oryctolagus cuniculus [32]): 19%; Cmax [33]: 6.1 µM; inhibition [34]: 4%; inhibition [35]: -4%; inhibition [36]: -9%; inhibition (Rattus norvegicus [37]): 23%
2 | COc1cccc2c1C(NC[C@]1(c3ccccc3)CC[C@H](NC(=O)OC(C)C)CC1)=NS2(=O)=O | 13% | 13% | 29% | 30% | 15% | 2% | 1% | -2% | 19% | 23% | 10% | 20% | 10% | 37% | 9% | 6% | -6% | 15% | 52 nM | 29% | remaining at 10 min, 3 µM [20]: < 1%; inhibition (Homo sapiens [21]): 14%; Cmax [22]: 930 nM; AUC [23]: 1.8 µM·h; half-life [24]: 54 min; clearance [25]: 9.4 mL/min/kg; Vd [26]: 0.3 L/kg; bioavailability [27]: 7.2%; Activity (Rattus norvegicus [28]): 68%; Activity (Rattus norvegicus [29]): 44%; concentration at 5 min [30]: 38 µM; Activity (Oryctolagus cuniculus [31]): Non-toxic; Activity (Oryctolagus cuniculus [32]): 17%; Cmax [33]: 4.7 µM; inhibition [34]: 6%; inhibition [35]: 0%; inhibition [36]: 11%; inhibition (Rattus norvegicus [37]): 64%
